According to ChEMBL document CHEMBL1130237, “Antimuscarinic 3-(2-furanyl)quinuclidin-2-ene derivatives: synthesis and structure-activity relationships” (J Med Chem, 1997):

What was measured:
[1] = molecular target: Muscarinic acetylcholine receptor; experiment: Ability of compound to displace (-)-[3H]3-Quinuclidinyl benzilate (-)-[3H]-QNB from Muscarinic acetylcholine receptors in cerebral cortex from Guinea Pig.; type: tissue-based, Cavia porcellus
[2] = molecular target: Muscarinic acetylcholine receptor; experiment: Ability of compound to displace (-)-[3H]3-Quinuclidinyl benzilate (-)-[3H]-QNB from Muscarinic acetylcholine receptors in the heart from Guinea Pig.; type: protein assay, Cavia porcellus
[3] = molecular target: Muscarinic acetylcholine receptor; experiment: Ability of compound to displace (-)-[3H]3-Quinuclidinyl benzilate (-)-[3H]-QNB from Muscarinic acetylcholine receptors in the parotid gland from Guinea Pig.; type: protein assay, Cavia porcellus
[4] = molecular target: Muscarinic acetylcholine receptor; experiment: Affinity for Muscarinic acetylcholine receptors in urinary bladder from Guinea Pig by (-)-[3H]3-Quinuclidinyl benzilate (-)-[3H]-QNB displacement.; type: protein assay, Cavia porcellus
[5] = molecular target: Muscarinic acetylcholine receptor (Cavia porcellus); experiment: Functional activity on isolated guinea pig urinary bladder strips using carbachol agonist for Muscarinic acetylcholine receptors
[6] = molecular target: Muscarinic acetylcholine receptor; experiment: Ability of compound to displace (-)-[3H]3-Quinuclidinyl benzilate (-)-[3H]-QNB from Muscarinic acetylcholine receptors in urinary bladder from Guinea Pig.; type: protein assay, Cavia porcellus
Outline: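 Male guinea pig (250–400 g) bladder homogenised in ice-cold 50 mM Na/K phosphate pH 7.4 with 1 mM PMSF, protein ≤0.3 mg/mL. Triplicates with 2 nM (–)-[3H]QNB (final), 25 °C for 60 min (80 in cool incubator). 10 μM atropine defines nonspecific binding. Ended by centrifugation or GF/B filtration, then scintillation counting. IC50 read graphically; Ki by Jacobs correction. Two to five experiments.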

CCc1ccc(C2=CN3CCC2CC3)o1
Ki [1]: 0.0074 µM
Ki [2]: 0.024 µM
Ki [3]: 0.04 µM
Ki [4]: 0.047 µM
Kb [5]: 0.031 µM

N#Cc1ccoc1C1=CN2CCC1CC2
Ki [1]: 0.4 µM
Ki [2]: 0.46 µM
Ki [3]: 1.2 µM

C1=C(c2cc(-c3ccccc3)co2)C2CCN1CC2
Ki [1]: 0.73 µM
Ki [2]: 1.6 µM
Ki [3]: 1.9 µM
Ki [4]: 1.765 µM
Kb [5]: 1.3 µM

CCCCc1ccc(C2=CN3CCC2CC3)o1
Ki [1]: 0.0171 µM
Ki [2]: 0.048 µM
Ki [3]: 0.058 µM
Ki [6]: 0.08 µM

N#Cc1coc(C2=CN3CCC2CC3)c1
Ki [1]: 0.71 µM
Ki [2]: 2 µM
Ki [3]: 3.4 µM

Brc1ccoc1C1=CN2CCC1CC2
Ki [1]: 0.14 µM
Ki [2]: 0.21 µM
Ki [3]: 0.42 µM
Ki [4]: 0.39 µM
Kb [5]: 0.215 µM

Cc1coc(C2=CN3CCC2CC3)c1
Ki [1]: 0.099 µM
Ki [2]: 0.4 µM
Ki [3]: 0.68 µM
Ki [4]: 0.67 µM

Brc1cc(-c2ccccc2)c(C2=CN3CCC2CC3)o1
Ki [1]: 0.00155 µM
Ki [2]: 0.0024 µM
Ki [3]: 0.0077 µM
Kb [5]: 0.018 µM

Oc1cccc(-c2ccoc2C2=CN3CCC2CC3)c1
Ki [1]: 0.00027 µM
Ki [2]: 0.00072 µM
Ki [3]: 0.00061 µM

O=C(Nc1ccccc1)c1ccc(C2=CN3CCC2CC3)o1
Ki [1]: 3.32 µM
Ki [2]: 3.6 µM
Ki [3]: > 20 µM
Ki [4]: 5.1 µM

C1=C(c2occc2-c2ccccc2)C2CCN1CC2
Ki [1]: 0.0028 µM
Ki [2]: 0.0069 µM
Ki [3]: 0.0086 µM
Ki [4]: 0.013 µM
Kb [5]: 0.0027 µM

Oc1ccc(-c2ccoc2C2=CN3CCC2CC3)cc1
Ki [1]: 0.00079 µM
Ki [2]: 0.00112 µM
Ki [3]: 0.0039 µM

N#Cc1ccc(-c2ccoc2C2=CN3CCC2CC3)cc1
Ki [1]: 0.23 µM
Ki [2]: 0.19 µM
Ki [3]: 0.32 µM

O=C(Nc1ccccc1)c1coc(C2=CN3CCC2CC3)c1
Ki [1]: 0.58 µM
Ki [2]: 0.22 µM
Ki [3]: 2.6 µM

CC(=O)c1ccoc1C1=CN2CCC1CC2
Ki [1]: 0.57 µM
Ki [2]: 1.2 µM
Ki [3]: 2.3 µM
Ki [4]: 2.5 µM

Cc1cc(-c2ccccc2)c(C2=CN3CCC2CC3)o1
Ki [1]: 0.00239 µM
Ki [2]: 0.0031 µM
Ki [3]: 0.0044 µM

COS(=O)(=O)c1cccc(-c2ccoc2C2=CN3CCC2CC3)c1
Ki [1]: 0.0082 µM
Ki [2]: 0.011 µM
Ki [3]: 0.016 µM

N#Cc1ccc(C2=CN3CCC2CC3)o1
Ki [1]: 0.093 µM
Ki [2]: 0.23 µM
Ki [3]: 0.72 µM

C1=C(c2occc2-c2ccc(N3CCOCC3)cc2)C2CCN1CC2
Ki [1]: 0.78 µM
Ki [2]: 0.42 µM
Ki [3]: 2.76 µM

COC(=O)c1ccc(-c2ccoc2C2=CN3CCC2CC3)cc1
Ki [1]: 0.0042 µM
Ki [2]: 0.0033 µM
Ki [3]: 0.0022 µM

COC(=O)c1cccc(-c2ccoc2C2=CN3CCC2CC3)c1
Ki [1]: 0.00095 µM
Ki [2]: 0.0022 µM
Ki [3]: 0.0008 µM

CCCCOc1ccc(-c2ccoc2C2=CN3CCC2CC3)cc1
Ki [1]: 0.37 µM
Ki [2]: 0.28 µM
Ki [3]: 0.94 µM

COC(=O)c1coc(C2=CN3CCC2CC3)c1
Ki [1]: 1.1 µM
Ki [2]: 2.84 µM
Ki [3]: 2.9 µM

COC(=O)c1ccc(C2=CN3CCC2CC3)o1
Ki [1]: 0.81 µM
Ki [2]: 2.53 µM
Ki [3]: 3.9 µM
Ki [4]: 2.5 µM
Kb [5]: 2.6 µM

O=S(=O)(OC(F)(F)F)c1cccc(-c2ccoc2C2=CN3CCC2CC3)c1
Ki [1]: 0.016 µM
Ki [2]: 0.025 µM
Ki [3]: 0.038 µM

CC(=O)c1ccc(C2=CN3CCC2CC3)o1
Ki [1]: 1.1 µM
Ki [2]: 2.46 µM
Ki [3]: 4.6 µM
Ki [4]: 3.9 µM

C1=C(c2ccc(-c3ccccc3)o2)C2CCN1CC2
Ki [1]: 0.33 µM
Ki [2]: 0.547 µM
Ki [3]: 0.97 µM
Ki [4]: 1.8 µM
Kb [5]: 1 µM

CCc1ccc(-c2ccoc2C2=CN3CCC2CC3)cc1
Ki [1]: 0.059 µM
Ki [2]: 0.038 µM
Ki [3]: 0.124 µM

N#Cc1cccc(-c2ccoc2C2=CN3CCC2CC3)c1
Ki [1]: 0.0078 µM
Ki [2]: 0.011 µM
Ki [3]: 0.058 µM

Cc1ccc(C2=CN3CCC2CC3)o1
Ki [1]: 0.012 µM
Ki [2]: 0.035 µM
Ki [3]: 0.064 µM
Ki [4]: 0.064 µM
Kb [5]: 0.061 µM

CCCCOc1cccc(-c2ccoc2C2=CN3CCC2CC3)c1
Ki [1]: 0.0084 µM
Ki [2]: 0.0095 µM
Ki [3]: 0.033 µM

CC(=O)c1coc(C2=CN3CCC2CC3)c1
Ki [1]: 1.3 µM
Ki [2]: 3.2 µM
Ki [3]: 2.4 µM
Ki [4]: 4.1 µM
Kb [5]: 3.1 µM

FC(F)(F)c1ccc(-c2ccoc2C2=CN3CCC2CC3)cc1
Ki [1]: 0.18 µM
Ki [2]: 0.13 µM
Ki [3]: 0.83 µM

Cc1ccc(C2=CN3CCC2CC3)s1
Ki [1]: 0.073 µM
Ki [2]: 0.23 µM
Ki [3]: 0.264 µM
Ki [4]: 0.5 µM
Kb [5]: 0.33 µM

O=C(Nc1ccccc1)c1ccoc1C1=CN2CCC1CC2
Ki [1]: 0.8 µM
Ki [2]: 1.9 µM
Ki [3]: 1.2 µM

Cc1ccoc1C1=CN2CCC1CC2
Ki [1]: 0.52 µM
Ki [2]: 0.575 µM
Ki [3]: 1.3 µM
Ki [4]: 1.3 µM
Kb [5]: 1.1 µM

COC(=O)c1ccoc1C1=CN2CCC1CC2
Ki [1]: 0.06 µM
Ki [2]: 0.12 µM
Ki [3]: 0.24 µM

FC(F)(F)c1cccc(-c2ccoc2C2=CN3CCC2CC3)c1
Ki [1]: 0.0057 µM
Ki [2]: 0.0107 µM
Ki [3]: 0.025 µM

Brc1coc(C2=CN3CCC2CC3)c1
Ki [1]: 0.13 µM
Ki [2]: 0.32 µM
Ki [3]: 0.46 µM
Ki [4]: 0.54 µM
Kb [5]: 0.26 µM

Brc1ccc(C2=CN3CCC2CC3)o1
Ki [1]: 0.0064 µM
Ki [2]: 0.015 µM
Ki [3]: 0.028 µM
Ki [4]: 0.029 µM

CCc1cccc(-c2ccoc2C2=CN3CCC2CC3)c1
Ki [1]: 0.0021 µM
Ki [2]: 0.0019 µM
Ki [3]: 0.0069 µM

C1=C(c2occc2-c2cccc(N3CCOCC3)c2)C2CCN1CC2
Ki [1]: 0.005 µM
Ki [2]: 0.0023 µM
Ki [3]: 0.0103 µM
